# This sample holds only a part of the variants without activity.
# B1: tRNA (parent)
# chain: GUUCCGUUGGCGUAAUGGUAACGCGUCUCCCUCCUAAGGAGAAGACUGCGGGUUCGAGUCCCGUACGGAACG
# Variants of: B1
# Test: yeast fitness relative to wild type (ratio to wild type); higher = fitter; tRNA-Arg(CCU), competitive growth, 37 C, YPD
# Summary of the method: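 Variants of the tRNA-Arg(CCU) gene were chemically synthesised with a 3% per-site mutation rate across 69 sites and placed at the native genomic locus in Saccharomyces cerevisiae. Six parallel replicates of the pooled strains were competed in YPD at 37°C for 24 hours, and gene amplicons from the start and end populations were read by 100-nucleotide paired-end sequencing. Darwinian fitness relative to wild type was derived from changes in genotype frequencies. Genotypes required ≥ 100 starting reads, and estimates < 0.5 were set to 0.5.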
row,Variant,yeast fitness
1,GUUGCGUUGGCGUAAUGGUAACGCGUCUCCCUCGUAAGGAGUAGACUGCGGGUUCGAGUCUCGUAUGGAACG [C4G C34G A42U C61U C66U],≤ 0.5
2,GUUGCGUUGGCGUAAUGGUAACGCGUCUCCCUCGUAAGGAGUAGACUGCGGGUUCGAGUCUCGUACGGAACG [C4G C34G A42U C61U],0.646
3,GUUGCGUUGGCGUAAUGGUAACGCGUCUCCCUCCUAAGGAGAAGACUGGGGGUUCGAGUCCCGUACAGAACG [C4G C49G G67A],≤ 0.5
4,GUUGCGUUGGCGUAAUGGUAACGCGUCUCCCUCGUAAGGGGAAGACUGCGGGUUCGAGUCCCGUACGGAACG [C4G C34G A40G],0.57
5,GUUGCGUUGGCGUAAUGGUAACGCGUCUACCUCUUUAGGAGAAGACUGCGGGUUCGAGUCCCGUACGGAACG [C4G C29A C34U A36U],0.578
6,GUUGCGUUGGCGUAAUGGUAACGCGUUUCCCUCCUAAGGAGAAGACUGCGGGUUCGAAUCCCGUACGGAACG [C4G C27U G58A],0.61
7,GUUGCGUUGGCGUAAUGGUAACGCGUCUCGCUCCUAAGGAGAAGACUGCGGGUUCGAGUCCCGUACGGUACG [C4G C30G A69U],≤ 0.5
8,GUUGCGUUGGCGUAAUGGUAACGCGUUUGCCUCCUAAGGAGAAGACUGCGGGUUCGAGUCCCGUACGGAACG [C4G C27U C29G],≤ 0.5
9,GUUGCGUUGGCGUAAUGGUAACGCGUCUCCCUCCUAAGGAGAAGACUGCGGGUUUGAGUCCCGUACGCAACG [C4G C55U G68C],0.56
10,GUUGCGUUGGCGUAAUGGUAACGCGUCUAUCUCCUAAGGAGAAGACUGCGGGUUCGAGUCCGGAACGGAACG [C4G C29A C30U C62G U64A],≤ 0.5
11,GUUGCGUUGGCGUAAUGGUAACGCGUCUCCCUCCUAAGGAGAAGAUUACGGGUUCGAGUCCCGUACGGAACG [C4G C46U G48A],1.04
12,GUUGCGUUGGCGUAAUGGUAACGCGUCUCCCUCUUAAGGAGAAGACUGCGGGUUAGAGUCCCGUACGCAACG [C4G C34U C55A G68C],≤ 0.5
13,GUUGCGUUGGCGUAAUGGUAACGCGUCUCGCUCCUAAGGGGAAGACUGCGGGUUCGAGUCCCGUCCGGAACG [C4G C30G A40G A65C],≤ 0.5
14,GUUGCGUUGGCGUAAUGGUAACGCGUCUCUCUCCUAAGGGGAAGACUGCGGGUUCGAGUGCCGUACGGAACG [C4G C30U A40G C60G],≤ 0.5
15,GUUGCGUUGGCGUAAUGGUAACGCGUCUCCCUCGUAAGGAGAGGACUGCGGGUUCGCGUCCCGUACGGAACG [C4G C34G A43G A57C],≤ 0.5
16,GUUGCGUUGGCGUAAUGGUAACGCGUCUCACUCCUAAGGAGCAGACUGCGGGUUCGAGUCCCGUACGGUACG [C4G C30A A42C A69U],≤ 0.5
17,GUUGCGUUGGCGUAAUGGUAACGCGUCUACCACCUAAGGAGAAGCCUGCGGGUUCGAGUCCCGUCCGGAACG [C4G C29A U32A A45C A65C],≤ 0.5
18,GUUGCGUUGGCGUAAUGGUAACGCGUCUCCCUCAUAAGGAGAAGACUGCGGGUUCGAGUCCCGUAUGGAACG [C4G C34A C66U],≤ 0.5
19,GUUGCGUUGGCGUAAUGGUAACGCGUCUCCGUCCUAAGGGGAAGACUGCGGGUUCGAGUCCAGUACGGAACG [C4G C31G A40G C62A],≤ 0.5

row,Variant,yeast fitness
1,GUUGCGUUGGCGUAAUGGUAACGCGUCUCCCUCCUAAGGAGAAGACUGCGGGUUUGAGUCCCAUACGCAACG [C4G C55U G63A G68C],≤ 0.5
2,GUUGCGUUGGCGUAAUGGUAACGCGUCUCCCUCCUAAGGAGAAGACUGCGGGUUAGAGUACCGUACGGAACG [C4G C55A C60A],≤ 0.5
3,GUUGCGUUGGCGUAAUGGUAACGCGUCUCCCUCAUAAGGAGAAGACUGCGGGUUCGAGUCCCGUACGGAACG [C4G C34A],0.762
4,GUUGCGUUGGCGUAAUGGUAACGCGUCUCCCUCUUAAGGAGAAGACUGCGGGUUCGAGUCCCGUACAGUACG [C4G C34U G67A A69U],≤ 0.5
5,GUUGCGUUGGCGUAAUGGUAACGCGUCUGCCUCCUAAGGAGAAGACUGCGGGUUCGAGUCUCGUACGGAACG [C4G C29G C61U],0.562
6,GUUGCGUUGGCGUAAUGGUAACGCGUCUCGCUACUAAGGAGAAGACUGCGGGUUCGAGUCCCGUACGGAACG [C4G C30G C33A],≤ 0.5
7,GUUGCGUUGGCGUAAUGGUAACGCGUCUACCUCCUAAGGAGAAGAAUGCGGGUUCGAGUCCCGUACGGAACG [C4G C29A C46A],≤ 0.5
8,GUUGCGUUGGCGUAAUGGUAACGCGUCUCCCUCCUAAGGAGAAGACUGAGGGUUCCAGUCUCGUACGGAACG [C4G C49A G56C C61U],0.609
9,GUUGCGUUGGCGUAAUGGUAACGCGUCUCCCUCGUAUGGAGUAGACUGCGGGUUCGAGUCUCGUACGGAACG [C4G C34G A37U A42U C61U],≤ 0.5
10,GUUGCGUUGGCGUAAUGGUAACGCGUCUCCCUCGUAAGGAGAAGACUGCGGGUUCGAGUCCCGUGCGGAACG [C4G C34G A65G],≤ 0.5
11,GUUGCGUUGGCGUAAUGGUAACGCGUUUCCCUCCUAAGGACCAGACUGCGGGUUCGAGUCCCGUACGGAACG [C4G C27U G41C A42C],≤ 0.5
12,GUUGCGUUGGCGUAAUGGUAACGCGUCUCCCUCCUAAGGAGAAGACUGCGGGUUUGAGUCCCGUACGGAACG [C4G C55U],0.748
13,GUUGCGUUGGCGUAAUGGUAACGCGUCUCACUCCUAAGGAGAAGACUGCGGGUUCGAGUCCCGUACAGAACG [C4G C30A G67A],≤ 0.5
14,GUUGCGUUGGCGUAAUGGUAACGCGUCUCUCUCCUAAGGAGAAGACUGUGGGUUCGAGUCCCGUACGGAACG [C4G C30U C49U],0.604
15,GUUGCGUUGGCGUAAUGGUAACGCGUCUCGCUCCUAAGGAGAAGACUGCUGGUUCGAGUCCCGUAUGGAACG [C4G C30G G50U C66U],0.588
16,GUUGCGUUGGCGUAAUGGUAACGCGUCUCCGUCCUAAGGAGAAGACUGCGGGUUCGAGUCCCGUACGGAACG [C4G C31G],0.761
17,GUUGCGUUGGCGUAAUGGUAACGCGUUUCCCUCCUAAGGAGAAGACUGUGGGUUCGAGUCCCGUACGGAACG [C4G C27U C49U],≤ 0.5
18,GUUGCGUUGGCGUAAUGGUAACGCGUCUCCCUCCUAAGGAGAAGACUGUGGAUUCGAGUCCCGUACGGAACG [C4G C49U G52A],0.55
